Results on 35 molecules are retold here after ChEMBL document CHEMBL4020841, “Structure Guided Lead Generation toward Nonchiral M. tuberculosis Thymidylate Kinase Inhibitors” (J Med Chem, 2018).

SMILES strings stand for the structures. Active and inactive are the calls of the source. The rule behind the calls is not given here. A value given as a limit tells only on which side of the number the result lay.

System in the first experiment: not listed separately
Kind of experiment: Inhibition of Mycobacterium tuberculosis TMPK expressed in Escherichia coli BLi5 using dTMP as substrate in presence of ATP by spectrophotometric based LDH/PK/nucleoside diphosphate kinase enzyme coupled assay. The gist of the method:
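Wild-type enzyme from pHL50 in E. coli BLi5, purified by Blue-Sepharose then gel filtration. IC50 fit to four-parameter logistic of % inhibition.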
`COc1ccc(CN2CCC(n3cc(C)c(=O)[nH]c3=O)CC2)cc1`: the IC50 was determined as 113 µM.

For the molecule `Cc1cn(C2CCN(Cc3cccc4ccccc34)CC2)c(=O)[nH]c1=O`, the IC50 came to 38 µM. The same measure, in the same setting: with `Cc1cn(C2CCN(Cc3ccc(C#N)cc3)CC2)c(=O)[nH]c1=O` the figure was 35 µM; with `Cc1cn(C2CCN(C(=O)c3cccc(Oc4ccccc4)c3)CC2)c(=O)[nH]c1=O`, 235 µM; with `Cc1cn(C2CN(CCc3cccc(Oc4ccccc4)c3)C2)c(=O)[nH]c1=O`, 1910 µM. The same measure, in the same setting: with `Cc1cn(C2CCN(Cc3ccnc4ccccc34)CC2)c(=O)[nH]c1=O` the figure was 25 µM. Same read-out and setting: with `Cc1cn(C2CCN(Cc3cc4ccccc4cn3)CC2)c(=O)[nH]c1=O` the figure was 26 µM; with `Cc1cn(C2CCN(Cc3ccccc3)CC2)c(=O)[nH]c1=O`, 138 µM. `Cc1cn(C2CCN(Cc3nccc4ccccc34)CC2)c(=O)[nH]c1=O`: the IC50 worked out at 27 µM. Same read-out and setting: with `Cc1cn(C2CCN(Cc3ccccn3)CC2)c(=O)[nH]c1=O` the figure was 96 µM; with `Cc1cn(C2CCN(Cc3ccoc3)CC2)c(=O)[nH]c1=O`, 254 µM.

With `Cc1cn(C2CCN(Cc3cnc4ccccc4c3)CC2)c(=O)[nH]c1=O`, the IC50 was determined as 17 µM. Same read-out and setting: with `Cc1cn(C2CCN(Cc3ccc(Oc4ccccc4)cc3)CC2)c(=O)[nH]c1=O` the figure was 29 µM.

For the molecule `Cc1cn(CC2CCN(Cc3ccc(Oc4ccccc4)cc3)CC2)c(=O)[nH]c1=O`, the IC50 is more than 2000 µM. For `Cc1cn(C2CCN(Cc3ccncc3)CC2)c(=O)[nH]c1=O`, the IC50 is 49 µM. `Cc1cn(C2CCN(Cc3cncc4ccccc34)CC2)c(=O)[nH]c1=O`: the IC50 stood at 25 µM. Same read-out and setting: with `Cc1cn(C2CCN(C(=O)c3ccc(Oc4ccccc4)cc3)CC2)c(=O)[nH]c1=O` the figure was 353 µM; with `Cc1cn(C2CCN(Cc3ccc(Cl)cc3)CC2)c(=O)[nH]c1=O`, 40 µM; with `Cc1cn(C2CCN(Cc3ccco3)CC2)c(=O)[nH]c1=O`, 114 µM. Still for that read-out and setting: with `Cc1cn(C2CCN(Cc3cccc(C(=O)O)n3)CC2)c(=O)[nH]c1=O` the figure was 143 µM; with `Cc1cn(C2CN(Cc3cccc(Oc4ccccc4)c3)C2)c(=O)[nH]c1=O`, 944 µM. Regarding `Cc1cn(C2CN(Cc3ccc(Oc4ccccc4)cc3)C2)c(=O)[nH]c1=O`, the IC50 is 832 µM. Turning to `Cc1cccc(CN2CCC(n3cc(C)c(=O)[nH]c3=O)CC2)c1`, the IC50 was found to be 72 µM. For `Cc1cn(C2CCN(CCc3cccc(Oc4ccccc4)c3)CC2)c(=O)[nH]c1=O`, the IC50 was 11 µM. Same read-out and setting: with `Cc1cn(C2CN(CCCc3cccc(Oc4ccccc4)c3)C2)c(=O)[nH]c1=O` the figure was 1140 µM; with `Cc1cn(C2CCN(Cc3ccc(N(C)C)cc3)CC2)c(=O)[nH]c1=O`, 328 µM; with `Cc1cn(C2CCN(Cc3cc4ccccc4o3)CC2)c(=O)[nH]c1=O`, 23 µM.

Take `Cc1cn(C2CCN(Cc3ccc4ccccc4c3)CC2)c(=O)[nH]c1=O`: the IC50 was determined as 20 µM. As to `Cc1cn(C2CCN(Cc3cccc(Oc4ccccc4)c3)CC2)c(=O)[nH]c1=O`, the IC50 was found to be 6.1 µM. As for `Cc1cn(C2CCN(Cc3cc(Oc4ccccc4)c4ccc(Cl)cc4n3)CC2)c(=O)[nH]c1=O`, the IC50 worked out at 1.8 µM. As for `Cc1cn(C2CCN(CC3CCCCC3)CC2)c(=O)[nH]c1=O`, the IC50 turned out to be 1120 µM.

Take `Cc1ccc(CN2CCC(n3cc(C)c(=O)[nH]c3=O)CC2)cc1`: the IC50 is 168 µM. Still for that read-out and setting: with `Cc1cn(C2CCN(Cc3cccnc3)CC2)c(=O)[nH]c1=O` the figure was 75 µM; with `Cc1cn(C2CCN(Cc3ccc(C(=O)O)cc3)CC2)c(=O)[nH]c1=O`, 141 µM.

In the next experiment the test system is Mycobacterium tuberculosis. The experiment in a line: Inhibition of Mycobacterium tuberculosis TMPK expressed in Escherichia coli BLi5 at 0.8 mM using dTMP as substrate in presence of ATP by spectrophotometric based LDH/PK/nucleoside diphosphate kinase enzyme coupled assay.
Take `Cc1cn(CC2CCN(Cc3cccc(Oc4ccccc4)c3)CC2)c(=O)[nH]c1=O`: the inhibition entry was “inactive”.

In general, IC50 refers to the midpoint of a concentration-inhibition curve.
